In ChEMBL document CHEMBL4118124, “Quinone skeleton as a new class of irreversible inhibitors against Staphylococcus aureus sortase A” (Bioorg Med Chem Lett, 2018):
The source made the active and inactive calls. No cut-off for these calls is given here.

Columns and labels:
Sortase A [1] = target: T1, Sortase A (Staphylococcus aureus, UniProt Q9S446); assay: (§1) Inhibition of Staphylococcus aureus SrtA deltaN24 mutant assessed as decrease in transpeptidation of IsdA (64 to 323 residues) incubated for 1.25 hrs in presence of NH2-Gly3 nucleophile by SDS-PAGE method
In short: (§2)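 Affinity-purified IsdA64–323, a natural SrtA substrate, incubated with purified SrtA ΔN24 and NH2-Gly3 nucleophile, with or without compound. Sorting-signal cleavage giving the transpeptidation product resolved by SDS-PAGE; inhibition seen as partial or complete loss of product.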

Staphylococcus aureus [2] = assay: Growth inhibition of Staphylococcus aureus Newman at 50 uM measured every hour; assay type: organism-based; conditions: in vivo
Sortase A [3] = target: T1, Sortase A; assay: Inhibition of Staphylococcus aureus SrtA deltaN24 mutant transpeptidation activity using abz-LPATG-dnp as substrate preincubated for 10 mins followed by substrate addition measured every 2 mins for 20 mins by FRET assay
Staphylococcus aureus [4] = assay: Antibiofilm activity against Staphylococcus aureus Newman assessed as inhibition of biofilm biomass after 18 hrs by crystal violet staining-based assay; assay type: functional, organism-based
[5] = target: T2, Sortase A (Staphylococcus aureus) (UniProt Q9S446); assay: Inhibition of Staphylococcus aureus Newman SrtA assessed as decrease in SpA display by SDS/PAGE immunoblotting assay; conditions: Staphylococcus aureus subsp. aureus str. Newman
T2 sequence (whole entry): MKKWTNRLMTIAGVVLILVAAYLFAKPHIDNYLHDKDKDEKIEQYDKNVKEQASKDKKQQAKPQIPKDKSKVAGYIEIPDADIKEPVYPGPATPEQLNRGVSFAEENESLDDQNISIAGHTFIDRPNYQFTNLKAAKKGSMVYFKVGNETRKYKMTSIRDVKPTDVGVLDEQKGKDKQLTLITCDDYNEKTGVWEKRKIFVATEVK

[6] = target: T2, Sortase A (Staphylococcus aureus); assay: Irreversible inhibition of Staphylococcus aureus SrtA deltaN24 mutant transpeptidation activity using […] as substrate assessed as remaining activity at 10 fold IC50 preincubated for 1 hr followed by protein dilution and subsequent substrate addition measured every 2 mins for 20 mins by FRET assay relative to control
Staphylococcus aureus [7] = assay: Growth inhibition of Staphylococcus aureus Newman at 150 uM incubated for 12 hrs measured every hour by spectrophotometry; assay type: organism-based; conditions: in vivo
[8] = target: T2, Sortase A (Staphylococcus aureus); assay: Inhibition of Staphylococcus aureus Newman SrtA assessed as decrease in SpA display by FITC-IgG-based fluorescence assay; conditions: Staphylococcus aureus subsp. aureus str. Newman
[9] = target: T2, Sortase A (Staphylococcus aureus); assay: Binding affinity to Staphylococcus aureus 15N-labelled SrtA deltaN59 C184A mutant at 1:0, 1:1, 1:2, 1:5 and 1:10 molar ratio of protein and compound by 2D 1H-15N HSQC spectra method
[10] = target: T2, Sortase A (Staphylococcus aureus); assay: Irreversible binding affinity to Staphylococcus aureus SrtA deltaN24 mutant at Cys184 at 10 fold IC50 preincubated with compound for 1 hr followed by protein dilution by ESI-LC-MS/MS method
[11] = target: T2, Sortase A (Staphylococcus aureus); assay: Irreversible inhibition of Staphylococcus aureus SrtA deltaN24 mutant transpeptidation activity using abz-LPATG-dnp as substrate assessed as ratio Kinact to Ki incubated for 5 to 25 mins by FRET assay
[12] = target: T2, Sortase A (Staphylococcus aureus); assay: Irreversible binding affinity to Staphylococcus aureus SrtA deltaN24 mutant at 10 fold IC50 preincubated with compound for 1 hr followed by protein dilution by ESI-LC/MS method
Sortase A [13] = target: T1, Sortase A; assay: (§3) Irreversible inhibition of Staphylococcus aureus SrtA deltaN24 mutant transpeptidation activity using abz-LPATG-dnp as substrate incubated for 5 to 25 mins by FRET assay
[14] = target: T2, Sortase A (Staphylococcus aureus); assay: as §3
[15] = target: T2, Sortase A (Staphylococcus aureus); assay: Binding affinity to Staphylococcus aureus 15N-labelled SrtA deltaN59 mutant at 1:0 and 1:1 molar ratio of protein and compound by 2D 1H-15N HSQC spectra method
[16] = target: T2, Sortase A (Staphylococcus aureus); assay: as §1; in short: as §2

Structure (SMILES)	IC50 (Sortase A [1])	growth inhibition (GI) (Staphylococcus aureus [2])	IC50 (Sortase A [3])	inhibition (Staphylococcus aureus [4])	inhibition [5]	Activity [6]	growth inhibition (GI) (Staphylococcus aureus [7])	inhibition [8]	Activity [9]	Activity [10]	Ratio [11]	Activity [12]	Ki (Sortase A [13])	Kinact [14]	Activity [15]	inhibition [16]
CC(C)=CC[C@H](O)C1=CC(=O)c2c(O)ccc(O)c2C1=O [ALKANNIN]	5 µM	Toxic	0.36 µM													
O=C1C[C@H]2O[C@@H](CCc3ccccc3)C3=C(C(=O)C=CC3=O)[C@H]2O1	50 µM		19.4 µM	Dose-dependent effect	Dose-dependent effect	< 10%	Non-Toxic	Dose-dependent effect								
CC(C)=CC[C@@H](O)C1=CC(=O)c2c(O)ccc(O)c2C1=O [SHIKONIN]	5 µM	Toxic	0.3 µM													
O=C1C[C@H]2O[C@H](CCc3ccccc3)C3=C(C(=O)C=CC3=O)[C@H]2O1	10 µM		6.2 µM	Dose-dependent effect	Dose-dependent effect	< 10%	Non-Toxic	Dose-dependent effect	inactive	Active	0.0109 µM⁻¹ min⁻¹	Active	3.57 µM	0.0388 min⁻¹	Active	
CCCNC1=C(C)C(=O)c2c(/C=C/S(=O)(=O)c3ccccc3)cccc2C1=O			> 50 µM													inactive
